Laboratory results reported in ChEMBL document CHEMBL4402567, “Structure-Activity Relationship Studies on Diversified Salicylamide Derivatives as Potent Inhibitors of Human Adenovirus Infection” (J Med Chem, 2020).

Assays:
Human adenovirus 5 [1] = experiment: Antiviral activity against Human adenovirus 5 infected in 293beta5 cells assessed as inhibition of plaque formation incubated for 7 days by GFP reporter gene assay; type: functional, organism-based; conditions: Human mastadenovirus C, 293beta5, 168 h
In short: (§1)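 HAdV5-GFP plaque assay in 293β5 cells at low MOI. Inhibition is expressed as percent of the infected control, with single-dose screening at 10 μM. Compounds giving >90% inhibition went on to IC50 determination. Values are means ± SD of triplicate samples from three independent experiments.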

[2] = Cytotoxicity against human A549 cells assessed as reduction in cell viability after 48 hrs by alamar blue assay; type: cell-based
[3] = Selectivity index, ratio of CC50 for cytotoxicity against human A549 cells to IC50 for antiviral activity against Human adenovirus 5 infected in 293beta5 cells assessed as inhibition of plaque formation after 7 days; type: toxicity, cell-based; conditions: read-out: Ratio CC50/IC50
Human adenovirus 5 [4] = experiment: Antiviral activity against Human adenovirus 5 infected in 293beta5 cells assessed as inhibition of plaque formation at 10 uM incubated for 7 days by GFP reporter gene assay relative to control; type: functional; conditions: Human mastadenovirus C, 293beta5, 168 h; in short: as §1
Human adenovirus 5 [5] = experiment: Antiviral activity against Human adenovirus 5 infected in human A549 cells assessed as inhibition of viral entry at 50 uM after 48 hrs by GFP reporter gene based assay relative to control; type: functional; conditions: Human mastadenovirus C, A549, 48 h
In short: (§2)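 Entry assay in A549 epithelial cells infected with HAdV5-GFP at high MOI, with compound present throughout and 48 h incubation. GFP expression is the read-out.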

Human adenovirus 5 [6] = experiment: Antiviral activity against Human adenovirus 5 infected in human A549 cells assessed as inhibition of viral entry after 48 hrs by GFP reporter gene based assay; type: functional, organism-based; conditions: Human mastadenovirus C, A549, 48 h; in short: as §2
Human adenovirus 5 [7] = experiment: Antiviral activity against Human adenovirus 5 infected in human A549 cells assessed as fold reduction in virus yield at 50 uM after 48 hrs endpoint dilution method relative to control; type: functional
Human adenovirus 5 [8] = experiment: Antiviral activity against Human adenovirus 5 infected in 293beta5 cells assessed as inhibition of viral replication at 10 uM measured immediately post infection by GFP reporter gene assay relative to control; type: functional; conditions: Human mastadenovirus C
Human adenovirus 5 [9] = experiment: Antiviral activity against Human adenovirus 5 infected in human A549 cells asssessed as inhibition of viral entry by measuring nuclear-associated viral genome level at 50 uM after 45 mins by RT-PCR analysis (reference value: 100.24 +/- 2.77%); type: functional; set-up: scale not given: the % may be the effect or the level left
In short: (§3)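 Nuclear HAdV genome levels in treated cells were quantified at 45 min post-infection and compared with DMSO-treated cells. […] Bars are means ± SD of triplicate samples.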

Human adenovirus 5 [10] = experiment: Antiviral activity against Human adenovirus 5 infected in human A549 cells assessed as inhibition of viral DNA replication by measuring number of viral DNA copies at 50 uM after 24 hrs by RT-qPCR analysis (reference value: 100 +/- 1.55%); type: functional; set-up: scale not given: the % may be the effect or the level left
Human adenovirus 5 [11] = experiment: Antiviral activity against Human adenovirus 5 infected in human A549 cells assessed as fold reduction in virus yield at 5 uM after 48 hrs endpoint dilution method relative to control; type: functional
Human adenovirus 5 [12] = experiment: Antiviral activity against Human adenovirus 5 infected in 293beta5 cells assessed as inhibition of viral infection at 5 uM preincubated for 60 mins followed by viral infection by GFP reporter gene assay relative to control; type: functional; conditions: Human mastadenovirus C
Human adenovirus 5 [13] = experiment: Antiviral activity against Human adenovirus 5 infected in 293beta5 cells assessed as inhibition of viral infection at 5 uM measured after 2 hrs post infection by gene assay relative to control; type: functional; conditions: Human mastadenovirus C, 293beta5, 2 h
Human adenovirus 5 [14] = experiment: Antiviral activity against Human adenovirus 5 infected in human A549 cells asssessed as inhibition of viral entry by measuring nuclear-associated viral genome level at 5 uM after 45 mins by RT-PCR analysis (reference value: 100.24 +/- 2.77%); type: functional; set-up: scale not given: the % may be the effect or the level left; in short: as §3
Human adenovirus 5 [15] = experiment: Antiviral activity against Human adenovirus 5 infected in human A549 cells assessed as inhibition of viral DNA replication by measuring number of viral DNA copies at 5 uM after 24 hrs by RT-qPCR analysis (reference value: 100 +/- 1.55%); type: functional; set-up: scale not given: the % may be the effect or the level left
Human adenovirus 5 [16] = experiment: Antiviral activity against Human adenovirus 5 infected in human A549 cells assessed as inhibition of viral DNA replication at 5 uM after 24 hrs by RT-qPCR analysis relative to control; type: functional; conditions: Human mastadenovirus C, A549, 24 h

| SMILES | IC50 (Human adenovirus 5 [1]) [nM] | CC50 at 48 h [2] [µM] | selectivity ratio at 168 h [3] | inhibition at 10 µM (Human adenovirus 5 [4]) [%] | other results |
| --- | --- | --- | --- | --- | --- |
| O=C(Nc1cc(F)cc(C(F)(F)F)c1)c1cc(Cl)ccc1O | 180 | 120 | 667 | 100 | inhibition at 50 µM (Human adenovirus 5 [5]): 100%; IC50 (Human adenovirus 5 [6]): 2230 nM; fold change (FC) (Human adenovirus 5 [7]): 989; inhibition at 10 µM (Human adenovirus 5 [8]): < 50%; Activity (Human adenovirus 5 [9]): 66.96%; Activity (Human adenovirus 5 [10]): 82.41% |
| CC(C)[C@H](NC(=O)c1cc(Cl)ccc1O)C(=O)Nc1cc(F)cc(C(F)(F)F)c1 | 660 | 43 | 65.2 |  |  |
| CC(C)(C)OC(=O)CC[C@H](NC(=O)c1cc(Cl)ccc1O)C(=O)Nc1ccc([N+](=O)[O-])cc1Cl | 670 | 22.9 | 34.2 |  |  |
| CC(C)[C@H](NC(=O)c1cc(Cl)ccc1O)C(=O)Nc1ccc(F)c(F)c1 | 2960 | 95 | 32.1 |  |  |
| O=C(Cc1cc(Cl)ccc1O)Nc1ccc([N+](=O)[O-])cc1Cl |  |  |  | 0 |  |
| CS(=O)(=O)Nc1ccc(Cl)cc1C(=O)NCC(=O)Nc1ccc([N+](=O)[O-])cc1Cl | 9650 | 141 | 14.6 |  |  |
| C[C@@H](NC(=O)c1cc(Cl)ccc1O)c1ccccc1 |  | 84.6 |  | 100 |  |
| O=C(Nc1cc(F)cc(C(F)(F)F)c1)c1cccc(Cl)c1 | 5610 | 38.6 | 6.9 |  |  |
| O=C(Nc1cc([N+](=O)[O-])ccc1F)c1cc(Cl)ccc1O | 310 | 8.1 | 26.2 | 100 |  |
| O=C(Nc1cc(C(F)(F)F)cc(C(F)(F)F)c1)c1cc(Cl)ccc1O [IMD-0354] | 60 | 4.1 | 68.3 | 100 |  |
| CC[C@@H](C)[C@H](NC(=O)c1cc(Cl)ccc1O)C(=O)Nc1ccc([N+](=O)[O-])cc1Cl | 160 | 20.2 | 128 |  | IC50 (Human adenovirus 5 [6]): 2500 nM; fold change (FC) (Human adenovirus 5 [11]): 10; inhibition at 5 µM (Human adenovirus 5 [12]): > 50%; inhibition at 5 µM (Human adenovirus 5 [13]): > 50%; Activity (Human adenovirus 5 [14]): 0.54%; Activity (Human adenovirus 5 [15]): 2.33%; inhibition at 5 µM (Human adenovirus 5 [16]): > 90% |
| CN(Cc1ccc(F)cc1)C(=O)c1cc(Cl)ccc1O |  |  |  | 0 |  |
| O=C(N[C@@H](Cc1ccccc1)C(=O)Nc1cc(C(F)(F)F)cc(C(F)(F)F)c1)c1cc(Cl)ccc1O | 400 | 17.9 | 44.9 |  |  |
| O=C(Nc1cc(F)cc(C(F)(F)F)c1)c1ccccc1O | 1070 | 16.3 | 15.2 |  |  |
| CC(C)[C@H](NC(=O)c1cc(Cl)ccc1O)C(=O)Nc1cc(C(F)(F)F)cc(C(F)(F)F)c1 | 400 | 30.9 | 77.4 |  |  |
| C[C@@H](NC(=O)c1cc(Cl)ccc1O)c1ccc(Cl)cc1 |  | 31.1 |  | 100 |  |
| Cc1ccc(O)c(C(=O)Nc2cc(F)cc(C(F)(F)F)c2)c1 | 650 | 15.2 | 23.3 |  |  |
| CC(C)[C@H](NC(=O)c1cc(Cl)ccc1O)C(=O)Nc1ccc([N+](=O)[O-])cc1Cl | 450 | 200 | 444 | 100 | IC50 (Human adenovirus 5 [6]): 11200 nM; fold change (FC) (Human adenovirus 5 [7]): 213; inhibition at 10 µM (Human adenovirus 5 [8]): < 50%; Activity (Human adenovirus 5 [9]): 91.82%; Activity (Human adenovirus 5 [10]): 60.09% |
| O=C(N[C@@H](Cc1ccccc1)C(=O)Nc1ccc([N+](=O)[O-])cc1Cl)c1cc(Cl)ccc1O | 7000 | 15.2 |  | 100 |  |
| C[C@H](NC(=O)c1cc(Cl)ccc1O)C(=O)Nc1ccc([N+](=O)[O-])cc1Cl | 3850 | 100 | 26 |  |  |
| O=C(Nc1ccc([N+](=O)[O-])c(Cl)c1)c1cc(Cl)ccc1O | 1000 |  |  | 100 |  |
| O=C(Cc1cc(Cl)ccc1O)Nc1cc(F)cc(C(F)(F)F)c1 | 4920 | 23.7 | 4.8 |  |  |
| O=C(CNC(=O)c1cc(Cl)ccc1O)Nc1ccc([N+](=O)[O-])cc1Cl | 2430 | 129 | 53.2 | 100 |  |
| O=C(Nc1cc(F)cc(C(F)(F)F)c1)c1ccc(Cl)cc1O | 110 | 20.6 | 187 |  | inhibition at 50 µM (Human adenovirus 5 [5]): 100%; IC50 (Human adenovirus 5 [6]): 260 nM; fold change (FC) (Human adenovirus 5 [11]): 385; inhibition at 5 µM (Human adenovirus 5 [12]): > 50%; inhibition at 5 µM (Human adenovirus 5 [13]): > 50%; Activity (Human adenovirus 5 [14]): 54.74%; Activity (Human adenovirus 5 [15]): 68.17% |

Continued, in another order:

| IC50 (Human adenovirus 5 [1]) [nM] | SMILES | CC50 at 48 h [2] [µM] | selectivity ratio at 168 h [3] | inhibition at 10 µM (Human adenovirus 5 [4]) [%] | other results |
| --- | --- | --- | --- | --- | --- |
| 3940 | O=C(NCCc1ccc(F)cc1)c1cc(Cl)ccc1O | 154 | 39.1 |  |  |
| 3020 | C[C@@H](NC(=O)c1cc(Cl)ccc1O)c1ccc(F)cc1 | > 200 | > 66.2 | 100 |  |
| 3460 | CC(C)(NC(=O)c1cc(Cl)ccc1O)c1ccc(F)cc1 | > 200 | > 57.8 | 100 |  |
| 110 | O=C(Nc1ccc([N+](=O)[O-])cc1)c1cc(Cl)ccc1O |  |  |  | inhibition at 50 µM (Human adenovirus 5 [5]): 100%; fold change (FC) (Human adenovirus 5 [11]): 137; inhibition at 5 µM (Human adenovirus 5 [12]): > 50%; inhibition at 5 µM (Human adenovirus 5 [13]): > 50%; Activity (Human adenovirus 5 [14]): 15.48%; Activity (Human adenovirus 5 [15]): 0.51%; inhibition at 5 µM (Human adenovirus 5 [16]): > 90% |
| 8120 | Cc1ccc(CNC(=O)c2cc(Cl)ccc2O)cc1 | 87.7 | 10.8 |  |  |
| 1400 | O=C(NCc1ccc([N+](=O)[O-])cc1Cl)c1cc(Cl)ccc1O | 51.4 | 36.7 | 100 |  |
| 1400 | O=C(NCc1ccc(C(F)(F)F)c(F)c1)c1cc(Cl)ccc1O | 22.3 | 15.9 |  |  |
| 2540 | C[C@H](NC(=O)c1cc(Cl)ccc1O)c1ccccc1 | 199 | 78.5 | 100 |  |
| 2400 | O=C(NCc1cc(F)cc(C(F)(F)F)c1)c1cc(Cl)ccc1O | 36.3 | 15.1 |  |  |
| 270 | O=C(Nc1ccc(F)c(F)c1)c1cc(Cl)ccc1O | 8 | 29.6 | 100 |  |
| 1320 | O=C(NCc1ccc(C(F)(F)F)cc1F)c1cc(Cl)ccc1O | 45.6 | 34.6 |  |  |
| 1730 | O=C(NCc1ccc(Cl)cc1Cl)c1cc(Cl)ccc1O | 30.9 | 17.9 |  |  |
| 2560 | O=C(NCc1ccc(F)cc1Cl)c1cc(Cl)ccc1O | 30.9 | 12.1 |  |  |
| 600 | O=C(Nc1ccc([N+](=O)[O-])cc1Cl)c1cc(Cl)ccc1O [NICLOSAMIDE] |  |  | 100 | inhibition at 50 µM (Human adenovirus 5 [5]): 100%; IC50 (Human adenovirus 5 [6]): 1220 nM; fold change (FC) (Human adenovirus 5 [11]): 82; Activity (Human adenovirus 5 [14]): 49.51%; Activity (Human adenovirus 5 [15]): 0.05% |
| 3570 | O=C(NCc1ccc(Cl)cc1)c1cc(Cl)ccc1O | 27.1 | 7.6 |  |  |
| 6560 | O=C(NCc1ccc([N+](=O)[O-])cc1)c1cc(Cl)ccc1O | 175 | 26.7 |  |  |
| 2590 | O=C(NCc1ccc(C(F)(F)F)cc1)c1cc(Cl)ccc1O | 23.9 | 9.2 |  |  |
